From ChEMBL document CHEMBL4304739, “Discovery of 3-(Indol-5-yl)-indazole Derivatives as Novel Myeloid Differentiation Protein 2/Toll-like Receptor 4 Antagonists for Treatment of Acute Lung Injury” (J Med Chem, 2019)
Active and inactive are the calls of the source. The rule behind the calls is not given here.

Tests used:
Homo sapiens = organism: Homo sapiens; assay: Inhibition of EGFP-fused NFkappaB (unknown origin) stably expressed in mouse RAW 264.7 cells assessed as reduction in LPS-induced transcriptional activation at 10 uM measured after 3 hrs by flow cytometric analysis; type: cell-based
Method in brief: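 RAW264.7 cells stably carrying an NF-κB response element–EGFP reporter (lentiviral, puromycin-selected). Cells treated with 500 ng/mL LPS for 1 h, then vehicle or compound (10 μM) for 3 h. EGFP signal measured by flow cytometry.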

[1] = biological target: Cyclin-dependent kinase 3 (Homo sapiens) (UniProt Q00526); assay: Inhibition of wild-type human full length CDK3 (M1 to H305 residues) expressed in bacterial expression system at 1 uM by Kinomescan method
Cyclin-dependent kinase 3 (Homo sapiens), sequence (Q00526 whole entry, looked up, the tested form may be a part): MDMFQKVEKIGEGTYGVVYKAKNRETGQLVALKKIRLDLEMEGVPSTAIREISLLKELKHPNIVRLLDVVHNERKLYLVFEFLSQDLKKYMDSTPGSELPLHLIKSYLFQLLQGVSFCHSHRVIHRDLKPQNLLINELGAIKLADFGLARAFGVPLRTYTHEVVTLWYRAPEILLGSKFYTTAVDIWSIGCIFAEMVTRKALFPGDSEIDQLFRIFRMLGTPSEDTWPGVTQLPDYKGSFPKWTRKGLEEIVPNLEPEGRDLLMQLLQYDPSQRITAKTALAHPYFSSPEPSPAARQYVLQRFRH
Method in brief: (§1)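 KINOMEscan competition binding screen at 1 μM compound. Results reported as % of control = (test − positive control)/(DMSO negative control − positive control) × 100, where lower values mean stronger hits.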

[2] = biological target: Casein kinase I isoform delta (Homo sapiens) (UniProt P48730); assay: Inhibition of wild-type human full length CSNK1D (M1 to K409 residues) expressed in bacterial expression system at 1 uM by Kinomescan method; method in brief: as §1
Casein kinase I isoform delta (Homo sapiens), sequence (P48730 whole entry, looked up, the tested form may be a part, canonical isoform): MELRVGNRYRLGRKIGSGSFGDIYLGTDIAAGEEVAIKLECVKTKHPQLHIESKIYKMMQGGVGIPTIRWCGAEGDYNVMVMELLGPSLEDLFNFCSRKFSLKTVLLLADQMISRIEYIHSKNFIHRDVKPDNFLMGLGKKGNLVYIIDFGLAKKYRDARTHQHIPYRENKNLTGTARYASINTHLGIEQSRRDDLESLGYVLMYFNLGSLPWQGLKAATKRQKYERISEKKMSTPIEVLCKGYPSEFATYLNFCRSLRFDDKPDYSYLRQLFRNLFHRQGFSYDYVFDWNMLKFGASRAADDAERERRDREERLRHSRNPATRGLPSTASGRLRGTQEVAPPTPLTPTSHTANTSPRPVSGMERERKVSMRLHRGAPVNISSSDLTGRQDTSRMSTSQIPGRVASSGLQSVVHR

[3] = biological target: Epidermal growth factor receptor (Homo sapiens) (UniProt P00533); assay: Inhibition of wild-type human partial length EGFR (R669 to V1011 residues) expressed in bacterial expression system at 1 uM by Kinomescan method
Epidermal growth factor receptor (Homo sapiens), sequence (P00533 whole entry, the tested form may be a part): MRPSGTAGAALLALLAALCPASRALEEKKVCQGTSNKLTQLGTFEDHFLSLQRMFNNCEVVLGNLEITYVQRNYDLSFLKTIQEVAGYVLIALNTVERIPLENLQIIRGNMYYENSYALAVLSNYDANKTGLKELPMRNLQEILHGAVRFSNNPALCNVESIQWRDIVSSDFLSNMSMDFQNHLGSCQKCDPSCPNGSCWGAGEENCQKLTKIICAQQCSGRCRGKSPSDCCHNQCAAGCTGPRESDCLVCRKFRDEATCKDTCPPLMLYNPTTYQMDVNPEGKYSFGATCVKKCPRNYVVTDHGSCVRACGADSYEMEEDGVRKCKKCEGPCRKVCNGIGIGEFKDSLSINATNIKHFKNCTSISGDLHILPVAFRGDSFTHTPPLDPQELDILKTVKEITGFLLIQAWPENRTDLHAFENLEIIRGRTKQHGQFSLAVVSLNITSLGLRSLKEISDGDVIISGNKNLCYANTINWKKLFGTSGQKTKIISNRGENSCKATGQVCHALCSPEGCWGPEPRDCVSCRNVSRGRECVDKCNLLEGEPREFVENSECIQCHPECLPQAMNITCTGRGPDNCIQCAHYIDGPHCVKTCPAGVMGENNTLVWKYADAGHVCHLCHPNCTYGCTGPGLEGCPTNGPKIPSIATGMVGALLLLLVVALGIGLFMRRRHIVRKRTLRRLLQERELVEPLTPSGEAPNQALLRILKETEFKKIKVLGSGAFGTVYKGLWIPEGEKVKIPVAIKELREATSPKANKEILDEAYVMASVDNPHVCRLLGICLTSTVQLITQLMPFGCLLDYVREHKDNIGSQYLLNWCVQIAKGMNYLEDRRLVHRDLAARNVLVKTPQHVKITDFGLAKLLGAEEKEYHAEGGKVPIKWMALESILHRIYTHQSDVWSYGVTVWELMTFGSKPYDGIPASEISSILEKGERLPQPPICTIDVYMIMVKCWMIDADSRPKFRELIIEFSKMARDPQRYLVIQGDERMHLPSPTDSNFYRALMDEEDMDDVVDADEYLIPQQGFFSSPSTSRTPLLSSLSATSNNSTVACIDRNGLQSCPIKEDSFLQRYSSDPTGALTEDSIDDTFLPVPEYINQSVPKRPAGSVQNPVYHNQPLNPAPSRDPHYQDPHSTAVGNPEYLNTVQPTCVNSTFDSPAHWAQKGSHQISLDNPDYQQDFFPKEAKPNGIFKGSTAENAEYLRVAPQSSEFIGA
Method in brief: (§2)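 KINOMEscan competition binding panel (98 kinases) run by the provider, compound screened once at 1 μM. Read-out is percent of control: [(test signal − positive control signal)/(negative control signal − positive control signal)] × 100. DMSO negative control sets 100% Ctrl and a control compound sets 0% Ctrl; lower values mean stronger hits.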

[4] = test system: Epidermal growth factor receptor (Homo sapiens), P00533 [L858R]; assay: Inhibition of human partial length EGFR L858R mutant (R669 to V1011 residues) expressed in bacterial expression system at 1 uM by Kinomescan method; method in brief: as §2
Epidermal growth factor receptor (Homo sapiens), P00533 [L858R], sequence (P00533 whole entry L858R, the tested form may be a part): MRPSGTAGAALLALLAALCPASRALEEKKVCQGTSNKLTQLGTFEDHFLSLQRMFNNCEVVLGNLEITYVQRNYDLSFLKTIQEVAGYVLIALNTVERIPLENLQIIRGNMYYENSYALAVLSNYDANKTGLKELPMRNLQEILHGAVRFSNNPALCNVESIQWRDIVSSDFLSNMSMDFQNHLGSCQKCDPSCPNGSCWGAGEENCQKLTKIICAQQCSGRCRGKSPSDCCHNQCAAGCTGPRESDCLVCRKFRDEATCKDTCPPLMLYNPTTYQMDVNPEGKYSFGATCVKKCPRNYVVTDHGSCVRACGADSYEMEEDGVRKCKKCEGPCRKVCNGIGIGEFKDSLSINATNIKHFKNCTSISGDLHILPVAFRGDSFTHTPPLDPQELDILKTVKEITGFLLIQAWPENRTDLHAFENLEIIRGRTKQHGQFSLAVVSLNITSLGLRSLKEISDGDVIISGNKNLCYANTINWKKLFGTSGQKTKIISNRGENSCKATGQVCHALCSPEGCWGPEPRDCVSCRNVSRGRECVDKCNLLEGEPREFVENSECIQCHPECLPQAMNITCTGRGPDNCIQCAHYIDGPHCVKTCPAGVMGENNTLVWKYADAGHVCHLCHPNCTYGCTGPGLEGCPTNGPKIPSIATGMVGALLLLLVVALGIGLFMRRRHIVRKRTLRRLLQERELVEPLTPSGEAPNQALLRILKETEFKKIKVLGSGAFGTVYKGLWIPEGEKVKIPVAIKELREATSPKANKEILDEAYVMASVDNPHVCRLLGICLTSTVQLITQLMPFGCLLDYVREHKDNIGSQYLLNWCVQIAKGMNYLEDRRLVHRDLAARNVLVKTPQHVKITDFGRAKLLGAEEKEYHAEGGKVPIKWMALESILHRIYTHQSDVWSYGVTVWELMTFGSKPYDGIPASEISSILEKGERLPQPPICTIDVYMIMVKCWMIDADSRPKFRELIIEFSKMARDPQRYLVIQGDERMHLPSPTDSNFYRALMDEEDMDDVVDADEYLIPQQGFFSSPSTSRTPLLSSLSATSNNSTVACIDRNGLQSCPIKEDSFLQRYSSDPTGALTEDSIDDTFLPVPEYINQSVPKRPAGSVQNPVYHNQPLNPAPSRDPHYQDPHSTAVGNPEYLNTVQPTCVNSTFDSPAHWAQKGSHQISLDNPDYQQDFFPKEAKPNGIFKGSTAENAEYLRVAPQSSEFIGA

[5] = biological target: Inhibitor of nuclear factor kappa-B kinase subunit alpha (Homo sapiens) (UniProt O15111); assay: Inhibition of wild-type human full length IKK-alpha (M1 to E745 residues) expressed in mammalian expression system at 1 uM by Kinomescan method; method in brief: as §1
Inhibitor of nuclear factor kappa-B kinase subunit alpha (Homo sapiens), sequence (O15111 whole entry, the tested form may be a part, canonical isoform): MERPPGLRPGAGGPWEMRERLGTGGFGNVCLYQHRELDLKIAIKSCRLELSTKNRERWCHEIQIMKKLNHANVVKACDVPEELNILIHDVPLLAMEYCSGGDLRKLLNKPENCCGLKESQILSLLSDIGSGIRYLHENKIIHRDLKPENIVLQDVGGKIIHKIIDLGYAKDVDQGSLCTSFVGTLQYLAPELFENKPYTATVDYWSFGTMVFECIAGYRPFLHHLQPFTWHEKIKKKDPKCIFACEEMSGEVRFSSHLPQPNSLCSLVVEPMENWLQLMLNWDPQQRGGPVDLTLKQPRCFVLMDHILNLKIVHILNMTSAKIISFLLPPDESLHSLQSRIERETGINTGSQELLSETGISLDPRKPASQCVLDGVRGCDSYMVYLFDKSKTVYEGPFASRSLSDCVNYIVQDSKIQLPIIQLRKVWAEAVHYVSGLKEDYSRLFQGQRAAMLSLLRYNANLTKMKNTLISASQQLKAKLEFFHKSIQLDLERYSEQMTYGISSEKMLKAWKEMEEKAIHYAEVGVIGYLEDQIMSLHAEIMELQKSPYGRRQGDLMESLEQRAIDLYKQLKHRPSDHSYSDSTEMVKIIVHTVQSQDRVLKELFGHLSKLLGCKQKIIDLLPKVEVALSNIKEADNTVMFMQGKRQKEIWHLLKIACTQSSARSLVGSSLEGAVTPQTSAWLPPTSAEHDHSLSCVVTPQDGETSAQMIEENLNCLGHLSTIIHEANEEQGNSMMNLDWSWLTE

[6] = biological target: Phosphatidylinositol 4,5-bisphosphate 3-kinase catalytic subunit gamma isoform (Homo sapiens) (UniProt P48736); assay: Inhibition of wild-type human partial length PIK3CG (S144 to A1102 residues) expressed in mammalian expression system at 1 uM by Kinomescan method
Phosphatidylinositol 4,5-bisphosphate 3-kinase catalytic subunit gamma isoform (Homo sapiens), sequence (P48736 whole entry, looked up, the tested form may be a part, canonical isoform): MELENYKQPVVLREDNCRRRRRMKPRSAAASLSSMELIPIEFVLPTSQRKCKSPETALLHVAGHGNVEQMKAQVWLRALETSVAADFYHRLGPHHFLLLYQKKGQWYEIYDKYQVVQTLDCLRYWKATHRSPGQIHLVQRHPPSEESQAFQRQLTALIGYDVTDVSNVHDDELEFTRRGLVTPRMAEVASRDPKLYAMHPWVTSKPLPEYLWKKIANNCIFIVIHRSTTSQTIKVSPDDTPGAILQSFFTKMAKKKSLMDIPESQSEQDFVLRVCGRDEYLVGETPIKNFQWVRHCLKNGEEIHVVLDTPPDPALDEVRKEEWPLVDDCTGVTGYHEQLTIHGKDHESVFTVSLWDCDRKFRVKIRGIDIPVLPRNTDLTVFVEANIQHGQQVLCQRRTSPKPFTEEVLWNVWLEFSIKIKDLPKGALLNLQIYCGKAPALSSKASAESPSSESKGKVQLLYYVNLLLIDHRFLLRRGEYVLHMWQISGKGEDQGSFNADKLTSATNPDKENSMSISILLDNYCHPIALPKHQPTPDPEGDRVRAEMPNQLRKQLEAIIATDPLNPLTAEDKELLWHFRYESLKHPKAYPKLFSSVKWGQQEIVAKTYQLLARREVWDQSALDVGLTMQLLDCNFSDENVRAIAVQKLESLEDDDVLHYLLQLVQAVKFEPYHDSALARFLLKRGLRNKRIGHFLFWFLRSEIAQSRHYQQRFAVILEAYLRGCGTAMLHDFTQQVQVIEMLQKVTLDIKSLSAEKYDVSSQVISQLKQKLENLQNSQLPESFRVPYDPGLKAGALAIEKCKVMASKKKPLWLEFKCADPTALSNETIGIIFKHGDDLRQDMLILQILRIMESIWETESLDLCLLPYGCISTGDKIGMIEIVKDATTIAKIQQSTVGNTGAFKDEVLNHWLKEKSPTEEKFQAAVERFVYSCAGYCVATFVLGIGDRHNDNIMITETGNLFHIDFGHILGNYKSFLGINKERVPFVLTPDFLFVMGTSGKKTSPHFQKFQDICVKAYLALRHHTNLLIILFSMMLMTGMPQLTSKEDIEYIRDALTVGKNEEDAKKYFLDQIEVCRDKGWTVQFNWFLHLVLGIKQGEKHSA
Method in brief: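 Binding-competition screen on the KINOMEscan platform, run by the provider, with the test compound at 1 μM. Readout is percent of control: (test signal − positive control signal)/(negative control signal − positive control signal) × 100. The DMSO negative control is set as 100% Ctrl and a control compound as 0% Ctrl. Lower values mean stronger hits.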

For `O=C(Nc1ccc2[nH]nc(-c3ccc4[nH]ccc4c3)c2c1)c1c(Cl)cccc1Cl`, the inhibition (Homo sapiens) was “Active”, the inhibition [1] was “inactive” and the inhibition [2] was “inactive”. The inhibition [3] was “inactive”, the inhibition [4] was “inactive” and the inhibition [5] was “inactive”. The inhibition [6] was “inactive”.
